Laboratory results published in ChEMBL document CHEMBL3112482, “Nonclassical antifolates, part 5. Benzodiazepine analogs as a new class of DHFR inhibitors: synthesis, antitumor testing and molecular modeling study” (Eur J Med Chem, 2014).

Legend:
Assay type in all cases: functional
[1] = Cytotoxicity against human melanoma cells at 10 uM after 48 hrs; conditions: Melanoma cell; for CC50: read-out: LC50 (the source's name)
How it was run: (§1)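 Single-dose primary screen in the NCI 60 human tumour cell line panel, run at the NCI facility. The panel covers nine subpanels: leukaemia, non-small cell lung, colon, CNS, melanoma, ovarian, renal, prostate and breast. Read-out was percent growth of treated cells, shown as a mean graph and reported as percent growth inhibition.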

[2] = Cytotoxicity against human prostate cancer cells at 10 uM after 48 hrs; conditions: Cancer cell lines
Cancer cell lines [3] = experiment: Ratio of 5-FU TGI to compound TGI for human breast cancer cells
Cancer cell lines [4] = experiment: Ratio of 5-FU LC50 to compound LC50 for human ovarian cancer cells
How it was run: (§2)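 Compounds passing the NCI single-dose primary screen were retested across the 60 human tumour cell lines (nine subpanels) over a 5-log dose range. GI50, TGI and LC50 were recorded for each cell line, with 5-fluorouracil run as the reference drug. Subpanel values for compound and 5-FU were then compared.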

[5] = Cytotoxicity against human colon cancer cells at 10 uM after 48 hrs; conditions: Cancer cell lines; for CC50: read-out: LC50 (the source's name); how it was run: as §1
Cancer cell lines [6] = experiment: Ratio of 5-FU LC50 to compound LC50 for human CNS cancer cells; how it was run: as §2
Cancer cell lines [7] = experiment: Ratio of 5-FU LC50 to compound LC50 for human colon cancer cells; how it was run: as §2
Cancer cell lines [8] = experiment: Ratio of 5-FU TGI to compound TGI for human colon cancer cells
Cancer cell lines [9] = experiment: Ratio of 5-FU TGI to compound TGI for human non-small cell lung cancer cells
[10] = Cytotoxicity against human breast cancer cells at 10 uM after 48 hrs; conditions: Cancer cell lines; how it was run: as §1
HOP-62 = experiment: Growth inhibition of human HOP62 cells at 10 uM after 48 hrs; conditions: HOP-62, 48 h, read-out: GI; how it was run: as §1
[11] = Cytotoxicity against human renal cancer cells at 10 uM after 48 hrs; conditions: Cancer cell lines
Cancer cell lines [12] = experiment: Ratio of 5-FU GI50 to compound GI50 for human ovarian cancer cells; how it was run: as §2
Cancer cell lines [13] = experiment: Ratio of 5-FU GI50 to compound GI50 for human renal cancer cells; how it was run: as §2
[14] = Cytotoxicity against human non-small cell lung cancer cells at 10 uM after 48 hrs; conditions: Cancer cell lines; for CC50: read-out: LC50 (the source's name); how it was run: as §1
Cancer cell lines [15] = experiment: Ratio of 5-FU GI50 to compound GI50 for human prostate cancer cells; how it was run: as §2
[16] = Cytotoxicity against human CNS cancer cells at 10 uM after 48 hrs; conditions: Cancer cell lines; for CC50: read-out: LC50 (the source's name)
Melanoma cell [17] = experiment: Ratio of 5-FU GI50 to compound GI50 for human melanoma cells; how it was run: as §2
Cancer cell lines [18] = experiment: Ratio of 5-FU LC50 to compound LC50 for human breast cancer cells; how it was run: as §2
Cancer cell lines [19] = experiment: Ratio of 5-FU GI50 to compound GI50 for human CNS cancer cells; how it was run: as §2
Cancer cell lines [20] = experiment: Ratio of 5-FU GI50 to compound GI50 for human colon cancer cells; how it was run: as §2
Melanoma cell [21] = experiment: Ratio of 5-FU LC50 to compound LC50 for human melanoma cells; how it was run: as §2
Cancer cell lines [22] = experiment: Ratio of 5-FU TGI to compound TGI for human ovarian cancer cells
Leukemia cell [23] = experiment: Ratio of 5-FU LC50 to compound LC50 for human leukemia cells; how it was run: as §2
Cancer cell lines [24] = experiment: Ratio of 5-FU TGI to compound TGI for human renal cancer cells
Leukemia cell [25] = experiment: Ratio of 5-FU TGI to compound TGI for human leukemia cells
MDA-MB-435 = experiment: Growth inhibition of human MDA-MB-435 cells at 10 uM after 48 hrs; conditions: MDA-MB-435, 48 h, read-out: GI; how it was run: as §1
SK-MEL-2 = experiment: Growth inhibition of human SK-MEL-2 cells at 10 uM after 48 hrs; conditions: SK-MEL-2, 48 h, read-out: GI
How it was run: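 NCI 60-cell-line disease-oriented human tumor panel, single-dose primary screen at 10 µM. Data given as mean-graph percent growth of treated cells, reported as percent growth inhibition (GI %).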

MOLT-4 = experiment: Growth inhibition of human MOLT4 cells at 10 uM after 48 hrs; conditions: MOLT-4, 48 h, read-out: GI; how it was run: as §1
OVCAR-8 = experiment: Growth inhibition of human OVCAR8 cells at 10 uM after 48 hrs; conditions: OVCAR-8, 48 h, read-out: GI; how it was run: as §1
COLO 205 = experiment: Growth inhibition of human COLO205 cells at 10 uM after 48 hrs; conditions: COLO 205, 48 h, read-out: GI; how it was run: as §1
A549 = experiment: Growth inhibition of human A549 cells at 10 uM after 48 hrs; conditions: A549, 48 h, read-out: GI; how it was run: as §1
HCT-15 = experiment: Growth inhibition of human HCT15 cells at 10 uM after 48 hrs; conditions: HCT-15, 48 h, read-out: GI; how it was run: as §1

COc1cc(/C=C2\CCCc3c2nc(N)nc3-c2cc(OC)c(OC)c(OC)c2)cc(OC)c1OC
GI50 [1]: 1.3 µM | TGI [1]: 20 µM | CC50 [1]: > 100 µM | GI50 [2]: 2.7 µM | LC50 [2]: > 100 µM | TGI [2]: > 100 µM | Ratio (Cancer cell lines [3]): 15 | RatioLC50 (Cancer cell lines [4]): 15 | GI50 [5]: 1.1 µM | TGI [5]: 2.6 µM | CC50 [5]: 68.3 µM | RatioLC50 (Cancer cell lines [6]): 15 | RatioLC50 (Cancer cell lines [7]): 15 | Ratio (Cancer cell lines [8]): 15 | Ratio (Cancer cell lines [9]): 15 | GI50 [10]: 2 µM | LC50 (concentration killing 50% of cells) [10]: > 100 µM | TGI [10]: 69.2 µM | inhibition of growth at 10 µM (HOP-62): 82.2% | CC50 [11]: > 100 µM | GI50 [11]: 1.8 µM | TGI [11]: 20.8 µM | RatioGI50 (Cancer cell lines [12]): 15 | RatioGI50 (Cancer cell lines [13]): 15 | GI50 [14]: 1.7 µM | TGI [14]: 42.5 µM | CC50 [14]: > 100 µM | RatioGI50 (Cancer cell lines [15]): 15 | GI50 [16]: 3.3 µM | TGI [16]: > 100 µM | CC50 [16]: > 100 µM | RatioGI50 (Melanoma cell [17]): 15 | RatioLC50 (Cancer cell lines [18]): 15 | RatioGI50 (Cancer cell lines [19]): 15 | RatioGI50 (Cancer cell lines [20]): 15 | RatioLC50 (Melanoma cell [21]): 15 | Ratio (Cancer cell lines [22]): 15 | RatioLC50 (Leukemia cell [23]): 15 | Ratio (Cancer cell lines [24]): 15 | Ratio (Leukemia cell [25]): 15

COc1cc(/C=C2\CCCC3=C(c4cc(OC)c(OC)c(OC)c4)Nc4ccccc4N=C32)cc(OC)c1OC
GI50 [1]: 1.7 µM | TGI [1]: 5.6 µM | CC50 [1]: 71.4 µM | GI50 [2]: 2.3 µM | LC50 [2]: > 100 µM | TGI [2]: 53.4 µM | Ratio (Cancer cell lines [3]): 11 | inhibition of growth at 10 µM (MDA-MB-435): 96.8% | RatioLC50 (Cancer cell lines [4]): 11 | GI50 [5]: 1.6 µM | TGI [5]: 5.2 µM | CC50 [5]: 36.4 µM | RatioLC50 (Cancer cell lines [6]): 11 | RatioLC50 (Cancer cell lines [7]): 11 | inhibition of growth at 10 µM (SK-MEL-2): 82.1% | Ratio (Cancer cell lines [8]): 11 | Ratio (Cancer cell lines [9]): 11 | GI50 [10]: 2.9 µM | LC50 (concentration killing 50% of cells) [10]: 89.4 µM | TGI [10]: 48.2 µM | CC50 [11]: 68.4 µM | GI50 [11]: 2.3 µM | TGI [11]: 20 µM | inhibition of growth at 10 µM (MOLT-4): 99.4% | RatioGI50 (Cancer cell lines [12]): 11 | inhibition of growth at 10 µM (OVCAR-8): 81.4% | RatioGI50 (Cancer cell lines [13]): 11 | GI50 [14]: 2.8 µM | TGI [14]: 28 µM | CC50 [14]: 73.6 µM | inhibition of growth at 10 µM (COLO 205): 99.8% | RatioGI50 (Cancer cell lines [15]): 11 | GI50 [16]: 6.8 µM | TGI [16]: 94.3 µM | CC50 [16]: > 100 µM | RatioGI50 (Melanoma cell [17]): 11 | RatioLC50 (Cancer cell lines [18]): 11 | RatioGI50 (Cancer cell lines [19]): 11 | RatioGI50 (Cancer cell lines [20]): 11 | inhibition of growth at 10 µM (A549): 94.1% | RatioLC50 (Melanoma cell [21]): 11 | Ratio (Cancer cell lines [22]): 11 | RatioLC50 (Leukemia cell [23]): 11 | Ratio (Cancer cell lines [24]): 11 | inhibition of growth at 10 µM (HCT-15): 93.9% | Ratio (Leukemia cell [25]): 11
